Results taken from ChEMBL document CHEMBL1134460, “Terminally alkylated polyamine analogues as chemotherapeutic agents” (J Med Chem, 2001).

Columns and labels:
NCH82 = assay: Cytokinetic effects on H82 small-cell lung tumor line (SCLC) after 96-h treatment; format: functional, Homo sapiens
NCI-H157 [1] = assay: (§1) Effect of exposure of H157 non-SCLC to compound (<10 uM) for 96-h, on natural polyamines and accumulation of the compound; No significant change; format: functional, cell-based; conditions: Homo sapiens
Summary of the method: (§2)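 H157 non-SCLC cells were treated with 10 μM analogue. Cellular putrescine, spermidine and spermine, plus the intracellular analogue, were quantified and compared with untreated control cells.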

[2] = biological target: T1, Diamine acetyltransferase 1 (Homo sapiens, UniProt P21673); assay: Effect of 10 uM on spermine/spermidine-N-acetyltransferase (SSAT) induction in non-SCLC cells; format: cell-based
Summary of the method: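 NCI H157 non-small-cell lung tumor cells were exposed to 10 μM analogue. SSAT activity was assayed and expressed as pmol product/mg protein/min, then as fold increase over untreated control cells.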

NCI-H157 [3] = assay: Activity against H157 non-SCLC cells in culture; format: functional, cell-based; conditions: Homo sapiens
NCI-H157 [4] = assay: Effect of exposure of H157 non-SCLC to compound (<10 uM) for 96-h, on natural polyamines and accumulation of the compound; Decrease; format: functional, cell-based; conditions: Homo sapiens; summary of the method: as §2
[5] = biological target: T2, Ornithine decarboxylase (Homo sapiens) (UniProt P11926); assay: Inhibition of ornithine decarboxylase (ODC); set-up: concentration or dose not given beside the values; conditions: concentration not given here
T2 sequence (whole entry): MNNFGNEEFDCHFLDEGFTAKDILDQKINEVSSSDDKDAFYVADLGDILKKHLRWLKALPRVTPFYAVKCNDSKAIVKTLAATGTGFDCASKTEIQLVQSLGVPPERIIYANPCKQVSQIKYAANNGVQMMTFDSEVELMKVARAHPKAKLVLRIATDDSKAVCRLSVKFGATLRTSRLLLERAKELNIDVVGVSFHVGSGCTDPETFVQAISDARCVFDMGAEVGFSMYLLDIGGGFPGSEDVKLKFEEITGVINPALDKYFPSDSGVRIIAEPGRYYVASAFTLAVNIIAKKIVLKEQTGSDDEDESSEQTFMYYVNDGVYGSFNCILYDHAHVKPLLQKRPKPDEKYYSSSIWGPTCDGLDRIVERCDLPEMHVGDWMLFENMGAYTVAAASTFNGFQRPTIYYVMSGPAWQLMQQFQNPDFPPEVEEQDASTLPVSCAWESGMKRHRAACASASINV

[6] = biological target: T1, Diamine acetyltransferase 1; assay: Inhibitory activity of compound against SSAT extracted from superinduced H157 cells; format: cell-free
Summary of the method: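 SSAT came from crude extracts of superinduced H157 cells and was assayed at saturating spermidine.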

Trypanosoma brucei [7] = assay: In vitro growth Inhibitory activity against LAB 110 Strain of Trypanosoma brucei; format: functional, organism-based
Summary of the method: (§3)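 In vitro growth inhibition was run against T. b. brucei LAB EATRO 110 and T. b. rhodesiense KETRI 243, KETRI 243 As-10-3 and KETRI 269. […] ">100" means no appreciable inhibition up to the highest concentration tested.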

Trypanosoma brucei [8] = assay: In vitro growth Inhibitory activity against K243 Strain of Trypanosoma brucei.; format: functional, organism-based; summary of the method: as §3
NCI-H157 [9] = assay: Effect of exposure of H157 non-SCLC (<10 uM) for 96-h, and accumulation of compound was determined; format: functional, Homo sapiens
NCI-H157 [10] = assay: as §1; format: functional, cell-based; conditions: Homo sapiens; remark: listed apart in the source
[11] = biological target: S-adenosylmethionine decarboxylase (Homo sapiens) (UniProt P17707); assay: Inhibition of Inhibition of human form of S-adenosyl-methionine decarboxylase enzyme (AdoMet-DC); set-up: concentration or dose not given beside the values; conditions: concentration not given here
Trypanosoma brucei [12] = assay: in vivo growth inhibition of Trypanosoma brucei was determined; format: functional, organism-based
[13] = biological target: T3, S-adenosylmethionine decarboxylase proenzyme (Rattus norvegicus, UniProt P17708); assay: Inhibition of rat liver form of S-adenosyl-methionine decarboxylase enzyme
T3 sequence (P17708 whole entry): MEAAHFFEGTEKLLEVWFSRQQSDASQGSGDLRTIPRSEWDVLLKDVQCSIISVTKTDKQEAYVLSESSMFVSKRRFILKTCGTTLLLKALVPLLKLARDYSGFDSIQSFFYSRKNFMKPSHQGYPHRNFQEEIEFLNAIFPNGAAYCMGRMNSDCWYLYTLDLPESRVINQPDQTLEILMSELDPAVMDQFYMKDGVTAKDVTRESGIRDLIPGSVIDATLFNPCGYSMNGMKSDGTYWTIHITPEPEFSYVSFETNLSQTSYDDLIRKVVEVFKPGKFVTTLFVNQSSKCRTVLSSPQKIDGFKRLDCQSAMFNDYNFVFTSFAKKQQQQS

[14] = Half-life period in liver tissues; format: ADME, tissue-based

T1 sequence (P21673 whole entry): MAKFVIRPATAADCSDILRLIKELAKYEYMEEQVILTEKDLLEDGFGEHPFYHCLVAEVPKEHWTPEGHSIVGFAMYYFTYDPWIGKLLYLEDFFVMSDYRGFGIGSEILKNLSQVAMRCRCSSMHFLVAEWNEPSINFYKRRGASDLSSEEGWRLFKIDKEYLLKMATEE

In the case of `CCNCCCNCCCN1CCCCCC1`, the Effect (NCH82) is reported as 0, the “Effect on polyamine pools” value (NCI-H157 [1]) is reported as “No significant change” and the Induction [2] is reported as less than 50.

For `C#CCNCCCNCCCNCCCNCC`, the IC50 (NCI-H157 [3]) was 1.1 µM, the “Effect on polyamine pools” value (NCI-H157 [4]) was “Decrease” and the inhibition [5] was less than 50%. The IC50 [6] was 40 µM and the Induction [2] was greater than 500.

With `CCNCCCN[C@H]1C=C[C@@H](N)CCC1` the IC50 (Trypanosoma brucei [7]) was greater than 100 µM and the IC50 (Trypanosoma brucei [8]) was greater than 100 µM.

For `CCNCCCNCCCNCC1CCCCCC1`, the Amount (NCI-H157 [9]) was >20 nM (mg of protein)-1, the “Effect on polyamine pools” value (NCI-H157 [4]) was “Decrease” and the Induction [2] was greater than 500.

In the case of `C(CCCNCCCNCC1CCCCCC1)CCCNCCCNCC1CCCCCC1`, the Induction [2] is reported as 0 and the NC (NCI-H157 [10]) is reported as “No significant change”.

With `CCNCCCNCCCNCCCNCC1CCCC1` the Amount (NCI-H157 [9]) was >20 nM (mg of protein)-1, the “Effect on polyamine pools” value (NCI-H157 [4]) was “Decrease” and the inhibition [5] was greater than 50%. The Induction [2] was greater than 500 and the inhibition [11] was greater than 50%.

For `CCNCCCNCCCNCCCNCC1CCC(Br)CC1` (stereo unspecified), the Amount (NCI-H157 [9]) was >20 nM (mg of protein)-1, the “Effect on polyamine pools” value (NCI-H157 [4]) was “Decrease” and the inhibition [5] was less than 50%. The Induction [2] was less than 50 and the inhibition [11] was less than 50%.

With `CCNCCCNCCCNCCCNCC1CCCCC1` the Amount (NCI-H157 [9]) was >20 nM (mg of protein)-1, the “Effect on polyamine pools” value (NCI-H157 [4]) was “Decrease” and the inhibition [5] was less than 50%. For the same compound, the Induction [2] was less than 50 and the inhibition [11] was less than 50%.

Compound `C[S+](C[C@@H]1O[C@H](n2cnc3c(N)ncnc32)[C@@H](O)[C@H]1O)C1C=CC(ON)C1` (stereo partly specified) has an IC50 (Trypanosoma brucei [12]) of 0.9 µM.

For `NC/C=C\NC[C@@H]1O[C@H](n2cnc3c(N)ncnc32)[C@@H](O)[C@H]1O`, the Ki [13] was 0.56 µM.

Compound `CCNCCCCNCCCCNCCCCNCC` [DIETHYLHOMOSPERMINE] has a half-life [14] of 15.4 days.

With `CCNCCCNCCCNCCCO` the Effect (NCH82) was 0, the Amount (NCI-H157 [9]) was >20 nM (mg of protein)-1 and the “Effect on polyamine pools” value (NCI-H157 [4]) was “Decrease”. The inhibition [5] was less than 50%, the Induction [2] was greater than 500 and the inhibition [11] was less than 50%.

For `CCNCCCN[C@@H]1CCC[C@H](N)CC1`, the IC50 (Trypanosoma brucei [7]) was greater than 100 µM and the IC50 (Trypanosoma brucei [8]) was greater than 100 µM.
